LANA-H2B inh = blocks KSHV LANA binding to histone H2A/H2B; Q9QR71; cell-free LANA-H2A/H2B peptide, fluorescence polarization; inhibition, % (no concentration beside the values); 0.6% of 320,000 active; AID 2629; in the data active = inhibition mostly above about 10%, no sharp cut-off; inactive = mostly below about 6.7%
procasp3 activ = activates human procaspase-3; recombinant procaspase-3 D3A, Ac-DEVD-pNA absorbance 405 nm; activation, % at 8.5 µM; 0.11% of 330,000 active;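 active = activation above the mean of all tested compounds plus 3 SD, cut at about 21% in these data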;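 also: 0% = DMSO alone and 100% = DMSO wells spiked with extra 5 µM PC-3 D3A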
Target sequence (P42574 whole entry D9A/D28A/D175A): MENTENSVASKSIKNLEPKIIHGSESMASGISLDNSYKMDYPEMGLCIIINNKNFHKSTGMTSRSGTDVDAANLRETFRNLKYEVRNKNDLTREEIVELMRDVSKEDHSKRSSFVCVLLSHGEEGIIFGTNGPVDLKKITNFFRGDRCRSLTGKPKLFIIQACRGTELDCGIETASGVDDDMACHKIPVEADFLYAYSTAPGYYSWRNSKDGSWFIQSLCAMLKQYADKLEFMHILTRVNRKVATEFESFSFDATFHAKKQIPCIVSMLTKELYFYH
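assay system = Procaspase-3 D3A mutant | signal = absorbance at 405 nm, 0 and 120 min | times = 1 h preincubation plus 2 h reaction at 25 °C | repeats = single replicate | read-out = % activation between DMSO and enzyme-spiked controls | medium = Zinc-free HEPES saline buffer with Triton X-100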
Yeast superoxide = yeast age-related superoxide inhibition as caloric restriction mimetic | 0.18% of 330,000 active | S. cerevisiae aged cells, superoxide DHE fluorescence; hits give low values | superoxide response (% of plate mean), % at 10 µM;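 active = superoxide response under a set limit, about three screen SD below normal, cut at about 65% in these data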;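 also: yeast aged for seven days with compound at 30 °C before DHE staining; 100% = average MFI of all compound-treated wells on the plate with controls excluded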
proCasp7 act = counter-screen: procaspase-7 (human) activation | P55210 | recombinant procaspase-7, Ac-DEVD-pNA absorbance 405 nm; D23A/D198A/D206A triple mutant, cannot self-cleave; scale: DMSO 0, 5 µM enzyme 100 | activation, % at 8.5 µM | 0.093% of 330,000 active | AID 463210;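 active = percent activation above the screen-wide mean plus 3 SD, cut at about 25% in these data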
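Assay system – Uncleavable procaspase-7 mutant enzyme · Quantity – 2 µM procaspase-7 mutant as dispensed · Times – 1 h preincubation, 2 h reaction · Dosing – single nominal 8.5 µM compound dose, 0.8% DMSO final · Buffer or medium – Zinc-free 50 mM HEPES buffer, pH 7.4, with NaCl and Triton X-100 · Detection – Epi-absorbance of released pNA at 405 nm, two timepoints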
ARFGAP1 inh = inhibitors of rat ARFGAP1 | Arfgap1-stimulated ARF1 GTP hydrolysis, GDP FP detection | inhibition, % at 16.5 µM | 0.26% of 360,000 active;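 active = inhibition above a per-plate limit, mean inhibition of low control wells plus 3 SD, cut at about 25% in these data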;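 also: 0% = DMSO wells with enzyme and 100% = wells lacking Arfgap1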
Target sequence (Q62848 1-136 limits assumed): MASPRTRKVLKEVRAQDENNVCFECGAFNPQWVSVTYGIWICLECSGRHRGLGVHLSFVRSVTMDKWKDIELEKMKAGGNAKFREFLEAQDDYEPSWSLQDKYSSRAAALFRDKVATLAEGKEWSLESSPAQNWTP
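Material: truncated rat Arfgap1 GAP domain; Incubation: compound-enzyme preincubation 20 min, reaction 120 min, detection 60 min, 25 °C; Read-out: percent inhibition of Arfgap1-stimulated GTP hydrolysis; Technique: FP, GDP Alexa 633 tracer displaced from anti-GDP antibody, 620/688 nm; Controls: No-Arfgap1 wells (100%) versus DMSO full-reaction wells (0%); Replication: single well per compound.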
ASAP1 inh = blocks human ASAP1-stimulated Arf1 GTP hydrolysis. Q9ULH1. GDP FP detection. AID 624377. 0.19% of 360,000 active. inhibition, % at 16.5 µM; in the data active = inhibition above about 25%;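 also: 0% = vehicle with enzyme and substrate and 100% = no enzyme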
ASAP1 inh confirm = confirmation of human ASAP1 inhibitors; shares compounds with ASAP1 inh; ASAP1-stimulated Arf1 GTPase, GDP fluorescence polarization; inhibition, % at 16.5 µM; 37% of 620 active; AID 624431;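 active = mean inhibition over triplicates exceeds the hit threshold derived for the earlier primary screening run, cut at about 25% in these data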
An asterisk follows results filed as active. Compounds with a hit are over-represented: about 1.2% of the library has one in this group of screens.

How did CCOc1c(Br)cc(/C=C(\C#N)C(=O)NC2CC2)cc1OC do in these assays?
LANA-H2B inh: 0; procasp3 activ: 5; Yeast superoxide: 95; proCasp7 act: -2; ARFGAP1 inh: 8; ASAP1 inh: -4

How did CCCCN(Cc1ccco1)C(=O)Cn1ncc2c(=O)oc3ccc(C)cc3c21 do in these assays?
LANA-H2B inh: -6; procasp3 activ: 3; Yeast superoxide: 103; proCasp7 act: -6; ARFGAP1 inh: 15; ASAP1 inh: 30*; ASAP1 inh confirm: 33*

Results for CC1OC2CC(=O)OC2C2=C1C(=O)c1c(O)cccc1C2=O (stereo not drawn) ?
ARFGAP1 inh: 0; ASAP1 inh: 37*; ASAP1 inh confirm: 13

Results for O=C(Nc1cccc([N+](=O)[O-])c1)OCc1ccc2c(c1)OCO2 ?
ARFGAP1 inh: 14; ASAP1 inh: 14

Results for O=C(NCc1ccccn1)C1CCN(C2CCN(Cc3cccc(F)c3)CC2)CC1 ?
ARFGAP1 inh: 5; ASAP1 inh: 4

What do the screens show for `CC1(C)O[C@@H]2C[C@H]3[C@@H]4CCC5=CC(=O)C=C[C@]5(C)[C@@]4(F)[C@@H](O)C[C@]3(C)[C@]2(C(=O)CO)O1`?
LANA-H2B inh: 3; procasp3 activ: 6; Yeast superoxide: 97; proCasp7 act: 2; ARFGAP1 inh: 8; ASAP1 inh: -3

What do the screens show for `Nc1n[nH]c(N)c1N=Nc1ccc(Cl)cc1Cl`?
LANA-H2B inh: 8; procasp3 activ: -9; Yeast superoxide: 107; proCasp7 act: -6; ARFGAP1 inh: 6; ASAP1 inh: 29*; ASAP1 inh confirm: 16

What do the screens show for `CCc1ccccc1NC(=O)CN1CCN(C(=O)CNC(=O)c2ccc(N3CCCC3=O)cc2)CC1`?
LANA-H2B inh: 1; procasp3 activ: 7; Yeast superoxide: 86; proCasp7 act: 1; ARFGAP1 inh: -6; ASAP1 inh: 3

How did O=C(COC(=O)c1ncc(Cl)c(Cl)c1Cl)NC(=O)NCc1ccccc1 do in these assays?
LANA-H2B inh: 2; procasp3 activ: -10; Yeast superoxide: 125; proCasp7 act: 1; ARFGAP1 inh: 0; ASAP1 inh: 0

How did COc1ccc(N(C)S(=O)(=O)c2cccc(C(=O)NCc3ccc4c(c3)OCO4)c2)cc1 do in these assays?
LANA-H2B inh: 0; procasp3 activ: 2; Yeast superoxide: 89; proCasp7 act: 1; ARFGAP1 inh: 4; ASAP1 inh: 25*; ASAP1 inh confirm: 6

What do the screens show for `COCCn1cnc2c(c1=O)c1nc3ccccc3nc1n2/N=C/c1ccc(OC)c(OC)c1`?
LANA-H2B inh: 5; procasp3 activ: 7; Yeast superoxide: 104; proCasp7 act: 5; ARFGAP1 inh: -13; ASAP1 inh: 33*; ASAP1 inh confirm: 37*

Results for Cc1cc(C)c(C)c(S(=O)(=O)N2CCSCC2)c1C ?
LANA-H2B inh: 0; procasp3 activ: 4; Yeast superoxide: 105; proCasp7 act: 0; ARFGAP1 inh: -2; ASAP1 inh: 25*; ASAP1 inh confirm: 5

What do the screens show for `Cc1ccc(-n2nc3c(c2NC(=O)c2ccco2)CS(=O)C3)cc1` (stereo not drawn)?
LANA-H2B inh: -1; procasp3 activ: -8; Yeast superoxide: 91; proCasp7 act: 1; ARFGAP1 inh: -8; ASAP1 inh: 25*; ASAP1 inh confirm: -2

Results for c1cnc(Sc2ccc3nnnn3n2)nc1 ?
LANA-H2B inh: -3; procasp3 activ: 0; Yeast superoxide: 110; proCasp7 act: -5; ARFGAP1 inh: 7; ASAP1 inh: 1

How did C=CCn1cnnc1SCC(=O)NCC1COc2ccccc2O1 (stereo not drawn) do in these assays?
ARFGAP1 inh: 3; ASAP1 inh: 31*; ASAP1 inh confirm: 9

Assay outcomes: PubChem BioAssay, several laboratories
